# Experimental data taken from ChEMBL document CHEMBL1154871, “Synthesis of new spiroindolinones incorporating a benzothiazole moiety as antioxidant agents” (Eur J Med Chem, 2010).
# Legend:
# Format in all cases: functional
# [1] = Antioxidant activity assessed as inhibition of Fe(3+)/ascorbate-induced lipid peroxidation in liposomes after 1 hr by TBARS assay
# In short: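 Lecithin liposomes were sonicated in 10 mmol/L phosphate buffer, pH 7.4. Final mix: 3.08 mg liposome/mL, 123.2 µmol FeCl3, 123.2 µmol ascorbic acid, test compound 0.025–0.4 mM. Incubated 1 h at 37 °C. MDA measured by TBA reaction; n-butanol layer read at 532 nm against a lecithin-free blank. EC50 is the concentration reducing TBARS to 50% of control.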
# [2] = test system: Radical scavenging activity; test: Antioxidant activity assessed as DPPH radical scavenging activity after 30 mins by spectrophotometry
# In short: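 Test compounds (0.2–6.25 mM) dissolved in DMSO, added to 6×10^-5 M methanolic DPPH. Mixture held 30 min at room temperature in the dark, then absorbance read at 517 nm against methanol. Scavenging % = [1 − A_sample/A_control] × 100, with a negative control lacking sample. Triplicates averaged; EC50 taken from dose–response.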
# [3] = Antioxidant activity assessed as trolox equivalent of ABTS free radical scavenging activity after 6 mins by […]
# In short: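 ABTS radical cation solution was added to compounds (0.2–6.25 mM). Decrease in absorbance at 734 nm was read exactly 6 min after mixing, with ethanol blanks. A Trolox standard curve (final 0–20 µM in ethanol) gives TEAC, the mM Trolox equivalent to 1 mM compound. Run in triplicate.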
# [4] = Antioxidant activity assessed as reduction of […]/ferricyanide complex after 20 mins by spectrophotometry
# In short: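 Compounds (1.6–6.25 mM) mixed with 0.2 M phosphate buffer, pH 6.6, and 1% potassium ferricyanide, 20 min at 50 °C. Stopped with 1% TCA and centrifuged at 2790 g for 10 min. Supernatant plus water and 0.1% FeCl3 read at 700 nm. EC50 is the concentration giving absorbance 0.5. Mean ± SD of triplicates.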
# MDA-MB-231 = test: Growth inhibition in human MDA-MB-231/ATCC cells assessed as viable cells at 10 uM after 48 hrs by sulforhodamine B assay; conditions: MDA-MB-231, 48 h, read-out: Activity
# In short: (§1)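 NCI 60-line screen, single dose 10^-5 M, 48 h continuous exposure. Cells grown in RPMI 1640 with 5% FBS and 2 mM L-glutamine, plated at 5000–40,000 cells/well and preincubated 24 h at 37 °C, 5% CO2. Drug stocks in DMSO. Endpoint: TCA fixation, SRB staining, absorbance at 515 nm. Growth % relative to untreated controls and time-zero plates.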
# [5] = Growth inhibition in human Hs 578T cells assessed as viable cells at 10 uM after 48 hrs by sulforhodamine B assay; conditions: read-out: Activity; in short: as §1
# BT-549 = test: Growth inhibition in human BT549 cells assessed as viable cells at 10 uM after 48 hrs by sulforhodamine B assay; conditions: BT-549, 48 h, read-out: Activity; in short: as §1
# T47D = test: Growth inhibition in human T47D cells assessed as viable cells at 10 uM after 48 hrs by sulforhodamine B assay; conditions: read-out: Activity
# MDA-MB-468 = test: Growth inhibition in human MDA-MB-468 cells assessed as viable cells at 10 uM after 48 hrs by sulforhodamine B assay; conditions: MDA-MB-468, 48 h, read-out: Activity; in short: as §1
# SF-268 = test: Growth inhibition in human SF268 cells assessed as viable cells at 10 uM after 48 hrs by sulforhodamine B assay; conditions: SF-268, 48 h, read-out: Activity
# SF-295 = test: Growth inhibition in human SF295 cells assessed as viable cells at 10 uM after 48 hrs by sulforhodamine B assay; conditions: SF-295, 48 h, read-out: Activity
# SF-539 = test: Growth inhibition in human SF539 cells assessed as viable cells at 10 uM after 48 hrs by sulforhodamine B assay; conditions: SF-539, 48 h, read-out: Activity
# U-251 = test: Growth inhibition in human U251 cells assessed as viable cells at 10 uM after 48 hrs by sulforhodamine B assay; conditions: U-251, 48 h, read-out: Activity; in short: as §1
# SNB-19 = test: Growth inhibition in human SNB19 cells assessed as viable cells at 10 uM after 48 hrs by sulforhodamine B assay; conditions: SNB-19, 48 h, read-out: Activity
# SNB-75 = test: Growth inhibition in human SNB75 cells assessed as viable cells at 10 uM after 48 hrs by sulforhodamine B assay; conditions: SNB-75, 48 h, read-out: Activity
# LOX IMVI = test: Growth inhibition in human LOXIMVI cells assessed as viable cells at 10 uM after 48 hrs by sulforhodamine B assay; conditions: read-out: Activity
# Malme-3M = test: Growth inhibition in human MALME-3M cells assessed as viable cells at 10 uM after 48 hrs by sulforhodamine B assay; conditions: read-out: Activity
# M14 = test: Growth inhibition in human M14 cells assessed as viable cells at 10 uM after 48 hrs by sulforhodamine B assay; conditions: M14, 48 h, read-out: Activity; in short: as §1
# MDA-MB-435 = test: Growth inhibition in human MDA-MB-435 cells assessed as viable cells at 10 uM after 48 hrs by sulforhodamine B assay; conditions: MDA-MB-435, 48 h, read-out: Activity
# SK-MEL-2 = test: Growth inhibition in human SK-MEL-2 cells assessed as viable cells at 10 uM after 48 hrs by sulforhodamine B assay; conditions: SK-MEL-2, 48 h, read-out: Activity
# SK-MEL-28 = test: Growth inhibition in human SK-MEL-28 cells assessed as viable cells at 10 uM after 48 hrs by sulforhodamine B assay; conditions: SK-MEL-28, 48 h, read-out: Activity; in short: as §1
# SK-MEL-5 = test: Growth inhibition in human SK-MEL-5 cells assessed as viable cells at 10 uM after 48 hrs by sulforhodamine B assay; conditions: SK-MEL-5, 48 h, read-out: Activity
# UACC-257 = test: Growth inhibition in human UACC257 cells assessed as viable cells at 10 uM after 48 hrs by sulforhodamine B assay; conditions: UACC-257, 48 h, read-out: Activity
# UACC-62 = test: Growth inhibition in human UACC62 cells assessed as viable cells at 10 uM after 48 hrs by sulforhodamine B assay; conditions: UACC-62, 48 h, read-out: Activity
# IGROV-1 = test: Growth inhibition in human IGROV1 cells assessed as viable cells at 10 uM after 48 hrs by sulforhodamine B assay; conditions: IGROV-1, 48 h, read-out: Activity
# OVCAR-3 = test: Growth inhibition in human OVCAR-3 cells assessed as viable cells at 10 uM after 48 hrs by sulforhodamine B assay; conditions: OVCAR-3, 48 h, read-out: Activity
# OVCAR-4 = test: Growth inhibition in human OVCAR4 cells assessed as viable cells at 10 uM after 48 hrs by sulforhodamine B assay; conditions: OVCAR-4, 48 h, read-out: Activity
# OVCAR-5 = test: Growth inhibition in human OVCAR5 cells assessed as viable cells at 10 uM after 48 hrs by sulforhodamine B assay; conditions: OVCAR-5, 48 h, read-out: Activity
# OVCAR-8 = test: Growth inhibition in human OVCAR8 cells assessed as viable cells at 10 uM after 48 hrs by sulforhodamine B assay; conditions: OVCAR-8, 48 h, read-out: Activity
# NCI/ADR-RES = test: Growth inhibition in human NCI/ADR-RES cells assessed as viable cells at 10 uM after 48 hrs by sulforhodamine B assay; conditions: read-out: Activity; in short: as §1
# SK-OV-3 = test: Growth inhibition in human SKOV3 cells assessed as viable cells at 10 uM after 48 hrs by sulforhodamine B assay; conditions: SK-OV-3, 48 h, read-out: Activity; in short: as §1
# 786-0 = test: Growth inhibition in human 786-0 cells assessed as viable cells at 10 uM after 48 hrs by sulforhodamine B assay; conditions: 786-0, 48 h, read-out: Activity; in short: as §1
# A498 = test: Growth inhibition in human A498 cells assessed as viable cells at 10 uM after 48 hrs by sulforhodamine B assay; conditions: A498, 48 h, read-out: Activity; in short: as §1
# ACHN = test: Growth inhibition in human ACHN cells assessed as viable cells at 10 uM after 48 hrs by sulforhodamine B assay; conditions: read-out: Activity; in short: as §1
# CAKI-1 = test: Growth inhibition in human Caki1 cells assessed as viable cells at 10 uM after 48 hrs by sulforhodamine B assay; conditions: CAKI-1, 48 h, read-out: Activity; in short: as §1
# SN12C = test: Growth inhibition in human SN12C cells assessed as viable cells at 10 uM after 48 hrs by sulforhodamine B assay; conditions: read-out: Activity; in short: as §1
# TK-10 = test: Growth inhibition in human TK10 cells assessed as viable cells at 10 uM after 48 hrs by sulforhodamine B assay; conditions: TK-10, 48 h, read-out: Activity; in short: as §1
# UO-31 = test: Growth inhibition in human UO31 cells assessed as viable cells at 10 uM after 48 hrs by sulforhodamine B assay; conditions: UO-31, 48 h, read-out: Activity; in short: as §1
# PC-3 = test: Growth inhibition in human PC3 cells assessed as viable cells at 10 uM after 48 hrs by sulforhodamine B assay; conditions: PC-3, 48 h, read-out: Activity; in short: as §1
# DU-145 = test: Growth inhibition in human DU145 cells assessed as viable cells at 10 uM after 48 hrs by sulforhodamine B assay; conditions: DU-145, 48 h, read-out: Activity; in short: as §1
# MCF7 = test: Growth inhibition in human MCF7 cells assessed as viable cells at 10 uM after 48 hrs by sulforhodamine B assay; conditions: MCF7, 48 h, read-out: Activity; in short: as §1
structure (smiles),measurement,setting,value
O=C1Nc2ccc([N+](=O)[O-])cc2C12Nc1ccccc1S2 (stereo unspecified),EC50,[1],87 µM
same,EC50,[2],1.3 mM
same,EC50,[3],1.63 mM
same,EC50,[4],0.8 mM
CN1C(=O)C2(Nc3ccccc3S2)c2cc(Br)ccc21 (stereo unspecified),EC50,[1],34 µM
same,EC50,[2],1.01 mM
same,EC50,[3],1.04 mM
same,EC50,[4],4.22 mM
CN1C(=O)C2(Nc3ccccc3S2)c2cc(OC(F)(F)F)ccc21 (stereo unspecified),viability at 10 µM,MDA-MB-231,96.2%
same,viability at 10 µM,[5],92.4%
same,viability at 10 µM,BT-549,108%
same,viability at 10 µM,T47D,60%
same,viability at 10 µM,MDA-MB-468,112%
same,EC50,[1],84 µM
same,EC50,[2],1.62 mM
same,EC50,[3],1.37 mM
same,EC50,[4],4.94 mM
same,viability at 10 µM,SF-268,97.7%
same,viability at 10 µM,SF-295,102%
same,viability at 10 µM,SF-539,116%
same,viability at 10 µM,U-251,88.4%
same,viability at 10 µM,SNB-19,92.4%
same,viability at 10 µM,SNB-75,55.3%
same,viability at 10 µM,LOX IMVI,98.6%
same,viability at 10 µM,Malme-3M,98.5%
same,viability at 10 µM,M14,102%
same,viability at 10 µM,MDA-MB-435,100%
same,viability at 10 µM,SK-MEL-2,101%
same,viability at 10 µM,SK-MEL-28,103%
same,viability at 10 µM,SK-MEL-5,99.7%
same,viability at 10 µM,UACC-257,102%
same,viability at 10 µM,UACC-62,80.4%
same,viability at 10 µM,IGROV-1,86.2%
same,viability at 10 µM,OVCAR-3,103%
same,viability at 10 µM,OVCAR-4,73.4%
same,viability at 10 µM,OVCAR-5,121%
same,viability at 10 µM,OVCAR-8,99.1%
same,viability at 10 µM,NCI/ADR-RES,100%
same,viability at 10 µM,SK-OV-3,102%
same,viability at 10 µM,786-0,108%
same,viability at 10 µM,A498,108%
same,viability at 10 µM,ACHN,80.9%
same,viability at 10 µM,CAKI-1,96.8%
same,viability at 10 µM,SN12C,105%
same,viability at 10 µM,TK-10,105%
same,viability at 10 µM,UO-31,58.3%
same,viability at 10 µM,PC-3,84.6%
same,viability at 10 µM,DU-145,107%
same,viability at 10 µM,MCF7,82.8%
Cc1c(C)c2c(c(C)c1O)CC[C@@](C)(CCC[C@H](C)CCC[C@H](C)CCCC(C)C)O2 [ALPHA-TOCOPHEROL],EC50,[1],153 µM
same,EC50,[2],0.35 mM
same,EC50,[3],1.2 mM
same,EC50,[4],1.95 mM
O=C1O[C@H]([C@@H](O)CO)C(O)=C1O [ASCORBIC ACID],EC50,[2],0.36 mM
same,EC50,[3],1.2 mM
same,EC50,[4],0.65 mM
